For five molecules, Kb, Activity and Ki results are on record in ChEMBL document CHEMBL1806494, “Synthesis and biological evaluation of potential 5-HT(7) receptor PET radiotracers” (Eur J Med Chem, 2011).

Activity calls are given as the source filed them. The calls are words filed in the database; no cut-off is given here. Some results are limits rather than exact numbers.

Test [1] has as its target 5-hydroxytryptamine receptor 6 (Homo sapiens) (UniProt P50406). The test is described as follows: Binding affinity to recombinant human 5HT6 receptor expressed in CHO cells by competitive binding assay. It counts as cell-based. An outline of the steps:
(§1)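 Cell-based functional assay on human recombinant receptors expressed in CHO cells. Test compound inhibition of the control specific agonist response was measured over a concentration range. Concentration-response curves were built from mean replicate values and fitted with the Hill equation by non-linear regression to give IC50, reported as KB.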

Test [2] deals with 5-hydroxytryptamine receptor 7 (Rattus norvegicus) (UniProt P32305). The test is described as follows: Binding affinity to 5HT7 receptor in Sprague-Dawley rat hippocampus at 1 uCi/ml after 20 mins by semi-quantitative autoradiography in presence of 10 to 100 nM of 5HT7 receptor antagonist SB269970. Format: tissue-based. The note with it: tested as the 18F-labelled form. An outline of the steps: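 Coronal rat brain sections (30 µm, cut through hippocampus and cerebellum, stored at -80 °C) brought to ambient temperature, incubated 20 min in Tris phosphate-buffered saline (138 mM NaCl, 2.7 mM KCl, pH 7.6) with 37 kBq/ml [18F]radiotracer, alone or with SB269970 (10 nM, 100 nM or 1 µM). Rinsed 90 s in cold buffer (4 °C), then 90 s in cold water, dried, and exposed to a phosphor imaging plate for 60 min. Hippocampal binding read semi-quantitatively, in triplicate.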

For test [3], the target named is T1, 5-hydroxytryptamine receptor 7 (Homo sapiens, UniProt P34969). The test is described as follows: Binding affinity to recombinant human 5HT7 receptor expressed in CHO cells by competitive binding assay. It counts as cell-based. An outline of the steps:
as §1

The target of test [4] is T2, 5-hydroxytryptamine receptor 1A (Homo sapiens) (UniProt P08908).
T2 sequence (whole entry): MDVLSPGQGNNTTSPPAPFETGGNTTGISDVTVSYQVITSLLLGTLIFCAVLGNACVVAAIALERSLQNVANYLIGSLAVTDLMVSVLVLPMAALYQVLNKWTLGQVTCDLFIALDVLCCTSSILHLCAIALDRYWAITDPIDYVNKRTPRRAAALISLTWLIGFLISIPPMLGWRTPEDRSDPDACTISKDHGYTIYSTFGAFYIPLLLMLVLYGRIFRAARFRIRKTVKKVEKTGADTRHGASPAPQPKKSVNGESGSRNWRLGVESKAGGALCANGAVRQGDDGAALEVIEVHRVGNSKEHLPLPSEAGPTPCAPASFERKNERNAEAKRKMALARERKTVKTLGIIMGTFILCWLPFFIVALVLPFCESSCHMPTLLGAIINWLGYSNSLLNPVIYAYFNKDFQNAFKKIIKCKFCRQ
In words: Binding affinity to recombinant human 5HT1A receptor expressed in CHO cells by competitive binding assay. Format: cell-based. In outline: as §1

For test [5], the target named is T1, 5-hydroxytryptamine receptor 7. The test is described as follows: Binding affinity to 5HT7 receptor.

Sequence of 5-hydroxytryptamine receptor 7 (Rattus norvegicus) (P32305 whole entry): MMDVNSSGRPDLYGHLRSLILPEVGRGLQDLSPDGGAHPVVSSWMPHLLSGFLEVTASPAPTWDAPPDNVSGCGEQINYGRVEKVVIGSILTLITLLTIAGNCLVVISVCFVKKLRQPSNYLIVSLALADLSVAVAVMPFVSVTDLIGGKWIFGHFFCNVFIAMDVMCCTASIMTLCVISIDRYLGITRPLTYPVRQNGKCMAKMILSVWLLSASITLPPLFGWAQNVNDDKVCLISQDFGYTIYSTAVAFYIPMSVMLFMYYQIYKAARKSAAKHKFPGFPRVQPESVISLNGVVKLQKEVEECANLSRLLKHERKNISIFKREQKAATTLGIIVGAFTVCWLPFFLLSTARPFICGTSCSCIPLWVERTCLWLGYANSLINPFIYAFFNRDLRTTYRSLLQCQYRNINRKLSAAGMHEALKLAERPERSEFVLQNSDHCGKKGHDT
Sequence of 5-hydroxytryptamine receptor 6 (Homo sapiens) (P50406 whole entry): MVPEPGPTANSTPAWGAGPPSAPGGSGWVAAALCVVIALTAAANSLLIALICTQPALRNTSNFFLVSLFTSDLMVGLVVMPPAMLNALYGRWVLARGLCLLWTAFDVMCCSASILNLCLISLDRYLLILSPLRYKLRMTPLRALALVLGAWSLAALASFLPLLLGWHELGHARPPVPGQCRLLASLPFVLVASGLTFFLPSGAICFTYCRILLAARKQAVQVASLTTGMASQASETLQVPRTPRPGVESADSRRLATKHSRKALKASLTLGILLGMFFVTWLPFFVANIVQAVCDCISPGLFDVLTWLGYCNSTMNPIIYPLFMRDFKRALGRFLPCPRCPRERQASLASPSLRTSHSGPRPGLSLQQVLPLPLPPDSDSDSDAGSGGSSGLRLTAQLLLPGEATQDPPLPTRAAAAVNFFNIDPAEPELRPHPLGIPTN
T1 sequence (P34969 whole entry): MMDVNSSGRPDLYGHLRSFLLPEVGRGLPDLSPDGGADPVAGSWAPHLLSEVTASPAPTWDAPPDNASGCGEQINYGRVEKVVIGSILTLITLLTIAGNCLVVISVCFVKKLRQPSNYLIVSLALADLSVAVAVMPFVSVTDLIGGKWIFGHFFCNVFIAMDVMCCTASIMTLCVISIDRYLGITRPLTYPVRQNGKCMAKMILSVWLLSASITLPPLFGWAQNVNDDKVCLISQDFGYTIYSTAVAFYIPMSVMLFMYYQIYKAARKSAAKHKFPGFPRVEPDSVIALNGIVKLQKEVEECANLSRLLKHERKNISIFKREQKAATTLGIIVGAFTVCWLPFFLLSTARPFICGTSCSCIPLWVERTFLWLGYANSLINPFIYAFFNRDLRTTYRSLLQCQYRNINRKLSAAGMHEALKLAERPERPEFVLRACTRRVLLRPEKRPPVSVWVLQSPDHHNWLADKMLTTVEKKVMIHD

Take `CC1CCN(CC[C@H]2CCCN2S(=O)(=O)c2ccccc2F)CC1`: the results for the Kb in test [1], in test [3] and in test [4] were above 10000 nM, 8.4 nM and above 10000 nM, respectively. For the same molecule, the outcome in test [2] was inactive.

Consider `COc1ccccc1N1CCN(CC[C@H]2CCCN2S(=O)(=O)c2ccccc2F)CC1`, for which the Kb in test [1] was above 10000 nM; in test [3], 1.6 nM; in test [4] it was above 10000 nM. The outcome in test [2] was Active.

Regarding `COc1ccccc1N1CCN(CC[C@H]2CCCN2S(=O)(=O)c2ccc(F)cc2)CC1`, the Kb in test [1] is above 10000 nM; in test [3] it was 4.8 nM; in test [4], above 10000 nM. Moreover, in test [2], the result was Active.

`[11CH3]N1C(=O)C2(CCCCN3CCc4sccc4C3)CCCc3cccc1c32` (configuration not stated) had a Ki in test [5] of 9.7 nM.

Regarding `CC1CCN(CC[C@H]2CCCN2S(=O)(=O)c2ccc(F)cc2)CC1`, the Kb is above 10000 nM in test [1], 14 nM in test [3] and above 10000 nM in test [4]. The result in test [2] was inactive.

What is called Ki is the equilibrium dissociation constant of an inhibitor or competing ligand from its target.
